We go through 2 compounds from ChEMBL document CHEMBL3758131, “Towards new 5-HT7 antagonists among arylsulfonamide derivatives of (aryloxy)ethyl-alkyl amines: Multiobjective based design, synthesis, and antidepressant and anxiolytic properties” (Eur J Med Chem, 2016).

The subject of data set [1] is Mus musculus. The data set is described as follows: Antidepressant activity in C57BL/6J mouse assessed as average force at 10 mg/kg, ip measured over 6 mins by tail suspension test (reference value: 0.281 +/- 0.018 to 0.359 +/- 0.027 N). The format is functional.
Data set [2] relates to Mus musculus. Nature of the data set: Antidepressant activity in C57BL/6J mouse assessed as number of events at […] mg/kg, ip measured over 6 mins by tail suspension test (reference value: 1325.1 +/- 77.8 to 1773.4 +/- 109.9). The data set is classed as functional.
For data set [3], the system named is Mus musculus. Nature of the data set: Antidepressant activity in C57BL/6J mouse assessed as number of events at […], ip measured over 6 mins by tail suspension test (reference value: 1325.1 +/- 77.8 to 1773.4 +/- 109.9). The data set is classed as functional.
Data set [4] has as its system Mus musculus. The data set is described as follows: Antidepressant activity in C57BL/6J mouse assessed as number of events at 5 mg/kg, ip measured over 6 mins by tail suspension test (reference value: 1325.1 +/- 77.8 to 1773.4 +/- 109.9). The format is functional.
The subject of data set [5] is Mus musculus. The data set is described as follows: Antidepressant activity in C57BL/6J mouse assessed as number of events at 10 mg/kg, ip measured over 6 mins by tail suspension test (reference value: 1325.1 +/- 77.8 to 1773.4 +/- 109.9). The data set is classed as functional.
The test system of data set [6] is Mus musculus. Nature of the data set: Antidepressant activity in C57BL/6J mouse assessed as immobility time at […] mg/kg, ip measured over 6 mins by tail suspension test (reference value: 160.7 +/- 12 to 170.6 +/- 9 sec). The data set is classed as functional.
The test system of data set [7] is Mus musculus. Nature of the data set: Antidepressant activity in C57BL/6J mouse assessed as immobility time at […], ip measured over 6 mins by tail suspension test (reference value: 160.7 +/- 12 to 170.6 +/- 9 sec). The data set is classed as functional.
Data set [8] has as its system Mus musculus. Nature of the data set: Antidepressant activity in C57BL/6J mouse assessed as immobility time at 5 mg/kg, ip measured over 6 mins by tail suspension test (reference value: 160.7 +/- 12 to 170.6 +/- 9 sec). The format is functional.
In data set [9] the test system is Mus musculus. Nature of the data set: Antidepressant activity in C57BL/6J mouse assessed as immobility time at 10 mg/kg, ip measured over 6 mins by tail suspension test (reference value: 160.7 +/- 12 to 170.6 +/- 9 sec). The data set is classed as functional.
Data set [10] has as its system Mus musculus. Nature of the data set: Antidepressant activity in albino Swiss mouse assessed as decrease in immobility time at 10 mg/kg, ip by forced swim test. The data set is classed as functional.
Data set [11] has as its system Mus musculus. The data set is described as follows: Toxicity in ip dosed albino Swiss mouse assessed as effect on spontaneous locomotory activity at MED measured over 2 to 6 mins. The data set is classed as organism-based. To be noted: in vivo. The method, boiled down:
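Male Albino Swiss mice (22–28 g) received drug i.p. 60 min before testing, in 1% aqueous Tween 80 or distilled water. Each mouse was habituated alone in a plastic cage for 30 min, then ambulation was counted from 2 to 6 min. Groups of 6–10 animals, each used once.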

The subject of data set [12] is Mus musculus. Nature of the data set: Antidepressant activity in ip dosed C57BL/6J mouse assessed as reduction in immobility time of mouse by tail suspension test. The data set is classed as functional. The conditions noted are these: read-out: MED.
In a further data set the test system is Rattus norvegicus. Nature of the data set: Antidepressant activity in ip dosed Wistar rat assessed as reduction in immobility time of rat by forced swim test. The format is functional. The method, boiled down: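 Male Wistar rats (220-250 g), ip injection 30 min before test. Day 1: 15-min pre-swim in a cylinder with 15 cm of water at 25 °C, then drying under a lamp. Next day: total immobility recorded over the whole 5-min test, with fresh water for each rat.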

Data set [13] relates to Mus musculus. Nature of the data set: Anxiolytic activity in ip dosed albino Swiss mouse assessed as increase in number of shocks accepted measured over 1 min, 15 secs by four plates test. To be noted: read-out: MED. The data set is classed as functional. The gist of the method:
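Male Albino Swiss mice, ip injection 60 min before test. Four-plate cage; after 15 s of habituation, each plate-to-plate crossing during a 1-min session is punished with a 0.8 mA, 0.5 s foot shock, followed by a 3-s shock-free interval. Number of shocks accepted is counted.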

Data set [14] relates to Mus musculus. The data set is described as follows: Toxicity in ip dosed C57BL/6J mouse assessed as effect on spontaneous locomotory activity at MED measured over 6 mins. The data set is classed as organism-based. The conditions noted are these: in vivo, 0.1 h. The gist of the method:
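Mice habituated 30 min in individual cages, then ambulation counted over a period matching each behavioural test: 6 min for the tail suspension test and 1 min 15 s for the four-plate test. Compounds given ip at the active doses.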

Data set [15] has as its system Mus musculus. Nature of the data set: Toxicity in ip dosed C57BL/6J mouse assessed as effect on spontaneous locomotory activity at MED measured over 1 min 15 secs. The data set is classed as organism-based. To be noted: in vivo.
Data set [16] concerns Mus musculus. Nature of the data set: Antidepressant activity in C57BL/6J mouse assessed as average force at […] mg/kg, ip measured over 6 mins by tail suspension test (reference value: 0.281 +/- 0.018 to 0.359 +/- 0.027 N). The data set is classed as functional.
The subject of data set [17] is Mus musculus. The data set is described as follows: Antidepressant activity in C57BL/6J mouse assessed as average force at […], ip measured over 6 mins by tail suspension test (reference value: 0.281 +/- 0.018 to 0.359 +/- 0.027 N). The data set is classed as functional.
The subject of data set [18] is Mus musculus. Nature of the data set: Antidepressant activity in C57BL/6J mouse assessed as average force at 5 mg/kg, ip measured over 6 mins by tail suspension test (reference value: 0.281 +/- 0.018 to 0.359 +/- 0.027 N). The format is functional.
The subject of data set [19] is Mus musculus. The data set is described as follows: Antidepressant activity in C57BL/6J mouse assessed as average force at 20 mg/kg, ip measured over 6 mins by tail suspension test (reference value: 0.281 +/- 0.018 to 0.359 +/- 0.027 N). The data set is classed as functional.
Data set [20] deals with Mus musculus. The data set is described as follows: Antidepressant activity in C57BL/6J mouse assessed as average force at 40 mg/kg, ip measured over 6 mins by tail suspension test (reference value: 0.281 +/- 0.018 to 0.359 +/- 0.027 N). The format is functional.
Data set [21] concerns Mus musculus. Nature of the data set: Antidepressant activity in C57BL/6J mouse assessed as number of events at 20 mg/kg, ip measured over 6 mins by tail suspension test (reference value: 1325.1 +/- 77.8 to 1773.4 +/- 109.9). The data set is classed as functional.
The test system of data set [22] is Mus musculus. Nature of the data set: Antidepressant activity in C57BL/6J mouse assessed as number of events at 40 mg/kg, ip measured over 6 mins by tail suspension test (reference value: 1325.1 +/- 77.8 to 1773.4 +/- 109.9). The data set is classed as functional.
For data set [23], the system named is Mus musculus. Nature of the data set: Antidepressant activity in C57BL/6J mouse assessed as immobility time at 20 mg/kg, ip measured over 6 mins by tail suspension test (reference value: 160.7 +/- 12 to 170.6 +/- 9 sec). The data set is classed as functional.
The test system of data set [24] is Mus musculus. Nature of the data set: Antidepressant activity in C57BL/6J mouse assessed as immobility time at 40 mg/kg, ip measured over 6 mins by tail suspension test (reference value: 160.7 +/- 12 to 170.6 +/- 9 sec). The data set is classed as functional.
Data set [25] concerns Mus musculus. The data set is described as follows: Antidepressant activity in ip dosed albino Swiss mouse assessed as decrease in immobility time by forced swim test. The data set is classed as functional, organism-based.

The source made the active and inactive calls. The calls are words filed in the database; no cut-off is given here.

For orientation: inhibition in vivo means how much of the control response was suppressed. Consider `CC1CCN(CC[C@H]2CCCN2S(=O)(=O)c2cccc(O)c2)CC1`, for which the Activity in the data set with Mus musculus [1] was 0.311 N; with Mus musculus [2], 1764.8; with Mus musculus [3], 1467.1; with Mus musculus [4] it was 1604.7; in the data set with Mus musculus [5], 1600.1; in the data set on Mus musculus [11], “Non-toxic”. Moreover, the Activity entry in the data set with Mus musculus [14] is on record as “Non-toxic”; with Mus musculus [15] it was “Non-toxic”; with Mus musculus [16], 0.396 N; with Mus musculus [17], 0.449 N; with Mus musculus [18] it was 0.363 N. The Time came out at 139.5 s in the data set with Mus musculus [6], 151 s in the data set with Mus musculus [7], 170.6 s in the data set with Mus musculus [8] and 186.1 s in the data set on Mus musculus [9]. Also, the inhibition in vivo at 10 mg/kg with Mus musculus [10] amounted to 31%. For the same compound, the values for the minimal effective dose in the data set with Mus musculus [12], with Rattus norvegicus (read-out: MED) and with Mus musculus [13] were 2.5 mg/kg, 1.25 mg/kg and 1 mg/kg, respectively.
With `CN(C)CCCC1(c2ccc(F)cc2)OCc2cc(C#N)ccc21` (centres undefined) [CITALOPRAM], the Activity with Mus musculus [1] stood at 0.318 N; in the data set on Mus musculus [19] it was 0.381 N; in the data set with Mus musculus [20], 0.398 N; in the data set on Mus musculus [5] it was 1820.1; in the data set with Mus musculus [21] it was 1961.3; in the data set on Mus musculus [22], 2053.1. For the same compound, the Activity result in the data set on Mus musculus [11], in the data set with Mus musculus [14] and in the data set on Mus musculus [15] was “Non-toxic” each time. Also, the Time stood at 148.7 s with Mus musculus [9], 103 s in the data set on Mus musculus [23] and 95.5 s with Mus musculus [24]. In the data set with Mus musculus [25], the inhibition entry is “Dose-dependent effect”. The minimal effective dose in the data set on Mus musculus [12] turned out to be 20 mg/kg. Further, in the data set on Rattus norvegicus, the MED result is “inactive”.
